Here are results for 24 molecules from ChEMBL document CHEMBL4325828, “The Design, Synthesis, and Characterizations of Spore Germination Inhibitors Effective against an Epidemic Strain of Clostridium difficile” (J Med Chem, 2018).

Experiment [1] has as its system Clostridioides difficile. The experiment is described as follows: Antibacterial activity against Clostridium difficile R20291 assessed as inhibition of spore germination by measuring heat activated spore germination levels at 125 uM in presence of 6 mM taurocholate and 12 mM glycine measured every minute for 2 hrs by standard optical density assay relative to control. Type of experiment: functional. The arrangement: scale not given: the % may be the effect or the level left. Put shortly: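 R20291 spores were screened at a single 125 µM concentration, with germination followed as the fall in absorbance at 580 nm. Compounds not soluble at 125 µM by visual inspection were discarded. Inhibition is relative to untreated spore samples.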

For experiment [2], the system named is Clostridioides difficile. The experiment is described as follows: Antibacterial activity against Clostridium difficile R20291 assessed as inhibition of spore germination in presence of 6 mM taurocholate and 12 mM glycine measured every minute for 2 hrs by standard optical density assay. In kind it is functional, organism-based. The method, boiled down:
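IC50 was determined on R20291 spores across a range of compound concentrations in sodium phosphate medium with 6 mM taurocholate and 12 mM glycine. Germination was read as the decrease in absorbance at 580 nm.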

Experiment [3] relates to Clostridioides difficile. The experiment is described as follows: Potency index, ratio of IC50 for chenodeoxycholate to IC50 for test compound for inhibition of spore germination in Clostridium difficile R20291 in presence of 6 mM taurocholate and 12 mM glycine measured every minute for 2 hrs by standard optical density assay. Type of experiment: functional.
Experiment [4] has as its system Clostridioides difficile. The experiment is described as follows: Antibacterial activity against Clostridium difficile R20291 assessed as inhibition of spore germination in complex BHIS media containing 6 mM taurocholate measured every minute for 2 hrs by standard optical density assay. In kind it is functional, organism-based. The method, boiled down: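 IC50 was determined on R20291 spores across multiple compound concentrations in complex BHIS medium supplemented with 6 mM taurocholate. Germination was monitored as the decline in absorbance at 580 nm.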

pIC50: −log10 of the molar value. A value given as a limit tells only on which side of the number the result lay.

As usually defined, the pIC50 is the negative decadic logarithm of the IC50, by convention in mol/L.

With `C#CCNC(=O)CC[C@@H](C)[C@H]1CC[C@H]2[C@@H]3[C@H](O)C[C@@H]4C[C@H](O)CC[C@]4(C)[C@H]3C[C@H](O)[C@]12C`, the Activity in experiment [1] was determined as 59%. For the same molecule, the pIC50 in experiment [2] was 3.86.
For the molecule `C[C@H](CCC(=O)Nc1cccc(S(=O)(=O)O)c1)[C@H]1CC[C@H]2[C@@H]3[C@H](O)C[C@@H]4C[C@H](O)CC[C@]4(C)[C@H]3C[C@H](O)[C@]12C`, the Activity in experiment [1] is given as 102%.
Still for that read-out and setting: then `C[C@H](CCC(=O)Nc1ccc(NC(=O)OC(C)(C)C)cc1)[C@H]1CC[C@H]2[C@@H]3[C@H](O)C[C@@H]4C[C@H](O)CC[C@]4(C)[C@H]3C[C@H](O)[C@]12C`, with 100%; and `COc1ccc(NC(=O)CC[C@@H](C)[C@H]2CC[C@H]3[C@@H]4[C@H](O)C[C@@H]5C[C@H](O)CC[C@]5(C)[C@H]4C[C@H](O)[C@]23C)c(OC)c1`, with 93%.
As for `C[C@H](CCC(=O)NCC1CC1)[C@H]1CC[C@H]2[C@@H]3[C@H](O)C[C@@H]4C[C@H](O)CC[C@]4(C)[C@H]3C[C@H](O)[C@]12C`, the Activity in experiment [1] is reported as 15%. Also, the pIC50 in experiment [2] is 4.61.
Regarding `C[C@H](CCC(=O)Nc1cccc(C(N)=O)c1)[C@H]1CC[C@H]2[C@@H]3[C@H](O)C[C@@H]4C[C@H](O)CC[C@]4(C)[C@H]3C[C@H](O)[C@]12C`, the Activity in experiment [1] is 85%.
In the case of `C[C@H](CCC(=O)Nc1cccc(N)c1)[C@H]1CC[C@H]2[C@@H]3[C@H](O)C[C@@H]4C[C@H](O)CC[C@]4(C)[C@H]3C[C@H](O)[C@]12C.Cl`, the Activity in experiment [1] is reported as 59%. Further, the pIC50 in experiment [2] is 4.49.
Taken in the same sequence, the figures for `Cc1cc(F)ccc1NC(=O)CC[C@@H](C)[C@H]1CC[C@H]2[C@@H]3[C@H](O)C[C@@H]4C[C@H](O)CC[C@]4(C)[C@H]3C[C@H](O)[C@]12C` were 37% and 4.62.
For `C[C@H](CCC(=O)Nc1ccccc1)[C@H]1CC[C@H]2[C@@H]3[C@H](O)C[C@@H]4C[C@H](O)CC[C@]4(C)[C@H]3C[C@H](O)[C@]12C`, in experiment [1], the Activity stood at 3%. Besides, the pIC50 in experiment [2] and in experiment [4] was 5.74 each time. For the same molecule, the “Ratio IC50” value in experiment [3] is listed as more than 225.
In the case of `C[C@H](CCC(=O)Nc1cccc(NC(=O)OC(C)(C)C)c1)[C@H]1CC[C@H]2[C@@H]3[C@H](O)C[C@@H]4C[C@H](O)CC[C@]4(C)[C@H]3C[C@H](O)[C@]12C`, the Activity in experiment [1] was 89%.
`COc1cccc(NC(=O)CC[C@@H](C)[C@H]2CC[C@H]3[C@@H]4[C@H](O)C[C@@H]5C[C@H](O)CC[C@]5(C)[C@H]4C[C@H](O)[C@]23C)c1`: in experiment [1], the Activity is on record as 55%. Moreover, the pIC50 in experiment [2] is 4.11.
Taken in the same sequence, the figures for `C[C@H](CCC(=O)Nc1ccc(O)cc1)[C@H]1CC[C@H]2[C@@H]3[C@H](O)C[C@@H]4C[C@H](O)CC[C@]4(C)[C@H]3C[C@H](O)[C@]12C` were 20% and 4.44.
For the molecule `C[C@H](CCC(=O)NC1CCCCC1)[C@H]1CC[C@H]2[C@@H]3[C@H](O)C[C@@H]4C[C@H](O)CC[C@]4(C)[C@H]3C[C@H](O)[C@]12C`, the Activity in experiment [1] came out at 47%. Besides, the pIC50 in experiment [2] was 4.02.
On to `C[C@H](CCC(=O)Nc1cccc(F)c1)[C@H]1CC[C@H]2[C@@H]3[C@H](O)C[C@@H]4C[C@H](O)CC[C@]4(C)[C@H]3C[C@H](O)[C@]12C`, for which the Activity in experiment [1] was 8%. The pIC50 in experiment [2] is 4.80.
Taken in the same sequence, the figures for `C[C@H](CCC(=O)NC1CC1)[C@H]1CC[C@H]2[C@@H]3[C@H](O)C[C@@H]4C[C@H](O)CC[C@]4(C)[C@H]3C[C@H](O)[C@]12C` were 6% and 4.60.
For the molecule `C[C@H](CCC(=O)Nc1ccncc1)[C@H]1CC[C@H]2[C@@H]3[C@H](O)C[C@@H]4C[C@H](O)CC[C@]4(C)[C@H]3C[C@H](O)[C@]12C`, the Activity in experiment [1] was 17%. Also, the negative logarithm of the IC50 (pIC50) in experiment [2] was 4.52.
`C[C@H](CCC(=O)NC1CCCC1)[C@H]1CC[C@H]2[C@@H]3[C@H](O)C[C@@H]4C[C@H](O)CC[C@]4(C)[C@H]3C[C@H](O)[C@]12C`: the Activity in experiment [1] turned out to be 6%. Further, in experiment [2], the pIC50 is 4.47.
As for `CCOC(=O)c1cccc(NC(=O)CC[C@@H](C)[C@H]2CC[C@H]3[C@@H]4[C@H](O)C[C@@H]5C[C@H](O)CC[C@]5(C)[C@H]4C[C@H](O)[C@]23C)c1`, the Activity in experiment [1] amounted to 109%.
`Cc1ccc(F)cc1NC(=O)CC[C@@H](C)[C@H]1CC[C@H]2[C@@H]3[C@H](O)C[C@@H]4C[C@H](O)CC[C@]4(C)[C@H]3C[C@H](O)[C@]12C`: the Activity in experiment [1] is reported as 9%. In experiment [2], the pIC50 is 4.85.
As for `COc1ccccc1NC(=O)CC[C@@H](C)[C@H]1CC[C@H]2[C@@H]3[C@H](O)C[C@@H]4C[C@H](O)CC[C@]4(C)[C@H]3C[C@H](O)[C@]12C`, in experiment [1], the Activity is reported as 8%. Besides, the negative logarithm of the IC50 (pIC50) in experiment [2] was 5.01.
On the same counts, the results for `CC(C)CNC(=O)CC[C@@H](C)[C@H]1CC[C@H]2[C@@H]3[C@H](O)C[C@@H]4C[C@H](O)CC[C@]4(C)[C@H]3C[C@H](O)[C@]12C` are 62% and 3.81.
For `CCOC(=O)c1ccc(NC(=O)CC[C@@H](C)[C@H]2CC[C@H]3[C@@H]4[C@H](O)C[C@@H]5C[C@H](O)CC[C@]5(C)[C@H]4C[C@H](O)[C@]23C)cc1`, the Activity in experiment [1] stood at 105%.
As to `C[C@H](CCC(=O)NCc1ccccc1[N+](=O)[O-])[C@H]1CC[C@H]2[C@@H]3[C@H](O)C[C@@H]4C[C@H](O)CC[C@]4(C)[C@H]3C[C@H](O)[C@]12C`, the Activity in experiment [1] came out at 113%. The pIC50 in experiment [2] is 3.65.
Regarding `COc1ccc(NC(=O)CC[C@@H](C)[C@H]2CC[C@H]3[C@@H]4[C@H](O)C[C@@H]5C[C@H](O)CC[C@]5(C)[C@H]4C[C@H](O)[C@]23C)cc1`, the Activity in experiment [1] is 79%.
